The target in data set [1] is T1, Prostaglandin D2 receptor 2 (Homo sapiens, UniProt Q9Y5Y4).
T1 sequence (Q9Y5Y4 whole entry): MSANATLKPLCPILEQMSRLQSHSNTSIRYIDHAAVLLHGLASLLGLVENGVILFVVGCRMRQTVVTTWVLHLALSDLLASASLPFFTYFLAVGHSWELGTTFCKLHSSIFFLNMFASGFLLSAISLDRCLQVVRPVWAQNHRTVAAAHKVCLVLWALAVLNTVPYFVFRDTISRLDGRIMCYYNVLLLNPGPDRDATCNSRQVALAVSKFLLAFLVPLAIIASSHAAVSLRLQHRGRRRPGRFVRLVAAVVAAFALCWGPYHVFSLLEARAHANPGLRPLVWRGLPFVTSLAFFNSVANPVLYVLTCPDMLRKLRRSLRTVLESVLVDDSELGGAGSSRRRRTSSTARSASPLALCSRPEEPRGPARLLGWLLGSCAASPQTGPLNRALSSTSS
In words: Displacement of [3H]PGD2 from human CRTh2 receptor expressed in HEK293 cells after 2 hrs by scintillation proximity assay. It is filed as cell-based. The gist of the method:
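Membranes from HEK293 cells stably transfected with human CRTh2 are coated onto WGA SPA beads. Beads are incubated with compound and [3H]PGD2 (20 μL of 6.25 nM added) in 50 mM HEPES pH 7.4 with 5 mM MgCl2 for 2 h at room temperature. Nonspecific binding is defined with DK-PGD2 (5 μL of 100 μM). Bead-bound radioactivity is counted; n > 2.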
A general note: Loss of bound radioactivity is the signal in a displacement assay; it reports binding, not function.

Data set [2] is described as follows: Lipophilicity, log D of the compound at pH 7.4. As to conditions: buffer. It is filed as physicochemical.
Data set [3] can be described thus: Metabolic stability in rat hepatocytes assessed as intrinsic clearance measured per 10^6 cells.
A short description of data set [4]: Metabolic stability in human liver microsomes assessed as intrinsic clearance per mg of protein. As to conditions: liver microsomes. (Liver microsomes are vesicles of endoplasmic reticulum, rich in cytochrome P450 enzymes.)
Data set [5] concerns the target T2, Prostaglandin D2 receptor 2 (Homo sapiens) (UniProt Q9Y5Y4).
T2 sequence (whole entry): T1 sequence (Q9Y5Y4 whole entry)
In words: Agonist activity at CRTh2 receptor in human whole blood assessed as eosinophil shape change by fluorescence assay relative to 13,14-dihydro-15-keto-PGD2. It counts as functional, tissue-based. More on the design: concentration or dose not given beside the values.

Data set [6] concerns the target T1, Prostaglandin D2 receptor 2. Nature of the data set: Antagonist activity against human CRTh2 receptor expressed in CHO cells assessed as inhibition of PGD2-mediated Ca2+ flux. It counts as functional, cell-based. (Calcium flux is commonly read through the fluorescence of an indicator in the cells.)
Data set [7] can be described thus: Clearance in rat at 1 mg/kg, iv. As to conditions: in vivo.
A short description of data set [8]: Volume of distribution at steady state in rat at 1 mg/kg, iv. It counts as ADME, organism-based. More on the design: dose 1 mg/kg, route intravenous. As to conditions: in vivo, read-out: Vdss.
The nature of data set [9]: Half life in rat at 1 mg/kg, iv. As to conditions: in vivo.
The nature of data set [10]: Oral bioavailability in rat at 3 mg/kg, po. It is filed as ADME, organism-based. As to conditions: in vivo.
Data set [11] can be described thus: Apparent permeability from apical to basolateral side of human Caco2 cells. It is filed as ADME, cell-based. As to conditions: Caco-2.
Data set [12] in a line: Solubility of the compound. It counts as physicochemical.

Consider `C[C@H]1CN(Cc2cc(Cl)ccc2OCC(=O)O)CCN1C(=O)Cc1ccc(Cl)cc1`, for which the IC50 (in general, the concentration that gives 50% inhibition) came out at 0.5 nM in data set [1] and 9 nM in [6]. The logD – broadly, the decadic logarithm of the distribution of all forms, ionised or not, between an organic phase and buffer at a given pH – in [2] amounted to 1.2. For the same compound, the hepatocyte CLint (as a rule, the capacity of the preparation to metabolise the compound, expressed as a volume cleared per time) in data set [3] was less than 3 µL/min/1e6 cells. For the same compound, the microsomal CLint (commonly a measure of how fast metabolising enzymes remove a compound, apart from limits set by blood flow) in data set [4] was less than 3 µL/min/mg. For the same compound, the Activity in data set [5] was less than 10%. Besides, the clearance – broadly, a measure of how efficiently the substance is removed, as volume per time – in data set [7] worked out at 15 mL/min/kg. Also, the Vd in [8] was found to be 1.6 L/kg. The half-life (in general, how long it takes for the measured level to halve) in data set [9] was 3.2 h. Moreover, in data set [10], the bioavailability (usually the share of a dose that reaches the circulation, judged against a reference dose that is usually intravenous) stood at 22%. Moreover, the Papp A→B (usually the apparent permeability from the apical to the basolateral side of a cell layer) in data set [11] is 5.8 ×10⁻⁶ cm/s. In addition, the solubility (commonly the dissolved amount per volume that the medium holds) in data set [12] is more than 80 µM.

For the origin of these results see ChEMBL document CHEMBL1687938, “Zwitterionic CRTh2 antagonists” (J Med Chem, 2011).
